An excerpt weighted towards active compounds, which were near 2.1% of everything screened.
SUMO1-SIM PPI – alters human SUMO1 binding to SIM partners; SUMO1 binding to a labelled peptide, TR-FRET, 1 h; inhibition, % at 20 µM; P63165; 0.33% of 360,000 active; AID 602429; in the data active = inhibition above about 37%
LMPTP block – LMPTP (human) inhibition. P24666. recombinant LMPTP-A, OMFP fluorogenic substrate, fluorescence intensity. 0.22% of 360,000 active. AID 651560. inhibition, % at 20 µM;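 active = compounds that cut the enzyme signal by at least half of the control window in the single-dose screen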;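 note: plate controls were DMSO wells with enzyme plus substrate for no effect and substrate without enzyme for full effect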
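Test system – LMPTP-A phosphatase enzyme · Quantity – 0.625 nM LMPTP-A final · Reagent – OMFP substrate, 400 µM final · Dosing – one test concentration per compound, 20 µM, with 3% DMSO overall · Timing – 50 min enzyme reaction at room temperature, protected from light · Detection – fluorescence intensity · Controls – substrate-only low control, DMSO enzyme-plus-substrate high control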
STEP inh – STEP (human) phosphatase inhibition; AID 588621; inhibition, % at 20 µM; 0.25% of 360,000 active; recombinant STEP, OMFP fluorogenic substrate, fluorescence;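 active = inhibition at 20 µM, scaled per plate between control wells, above about 37%, limit read from the data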;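 note: 0% = DMSO with enzyme and substrate and 100% = substrate only without enzyme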
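Also added – OMFP at 25 µM · Test system – STEP tyrosine phosphatase · Technique – FITC-channel fluorescence of OMFP product · Schedule – 20 min at room temperature, dark · Evaluation – control-normalized % inhibition with plate pattern correction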
DNMT1 block – blocks human DNA methyltransferase DNMT1. inhibition (reported as % activation of signal), % at 10 µM. 0.83% of 360,000 active. AID 588458. P26358. DNMT1 molecular beacon, Hinp1I cleavage, fluorescence; in the data active = inhibition above about 50%
Target sequence (P26358 504-1616 limits assumed): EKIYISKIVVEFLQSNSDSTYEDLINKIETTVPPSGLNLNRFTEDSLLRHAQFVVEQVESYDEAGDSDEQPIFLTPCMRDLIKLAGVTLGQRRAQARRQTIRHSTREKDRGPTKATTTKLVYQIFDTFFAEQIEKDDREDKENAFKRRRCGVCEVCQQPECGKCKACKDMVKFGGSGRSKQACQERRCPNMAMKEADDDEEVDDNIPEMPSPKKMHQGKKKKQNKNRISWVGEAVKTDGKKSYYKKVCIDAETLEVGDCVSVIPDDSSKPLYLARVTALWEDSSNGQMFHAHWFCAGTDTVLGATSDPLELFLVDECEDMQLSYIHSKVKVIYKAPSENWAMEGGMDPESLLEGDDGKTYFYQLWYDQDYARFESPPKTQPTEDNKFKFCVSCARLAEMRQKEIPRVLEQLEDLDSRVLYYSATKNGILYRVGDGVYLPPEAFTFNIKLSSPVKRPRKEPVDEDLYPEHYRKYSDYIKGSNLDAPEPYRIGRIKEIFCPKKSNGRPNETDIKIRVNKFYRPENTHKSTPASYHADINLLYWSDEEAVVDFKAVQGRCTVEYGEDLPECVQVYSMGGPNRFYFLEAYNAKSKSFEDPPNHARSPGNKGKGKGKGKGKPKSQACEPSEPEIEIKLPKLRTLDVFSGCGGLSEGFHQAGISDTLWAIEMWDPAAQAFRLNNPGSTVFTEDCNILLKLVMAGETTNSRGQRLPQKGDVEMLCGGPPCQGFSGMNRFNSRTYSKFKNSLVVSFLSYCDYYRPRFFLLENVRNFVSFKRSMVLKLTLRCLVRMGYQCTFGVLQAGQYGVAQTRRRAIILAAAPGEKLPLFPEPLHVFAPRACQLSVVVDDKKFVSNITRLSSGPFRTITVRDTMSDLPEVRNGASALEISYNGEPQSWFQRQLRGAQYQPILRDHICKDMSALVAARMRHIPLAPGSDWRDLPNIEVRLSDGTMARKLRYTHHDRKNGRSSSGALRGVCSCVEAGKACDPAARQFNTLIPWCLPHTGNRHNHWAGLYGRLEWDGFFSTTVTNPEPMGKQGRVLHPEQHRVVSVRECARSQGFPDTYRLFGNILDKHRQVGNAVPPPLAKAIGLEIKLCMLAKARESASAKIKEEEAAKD
GRK2 aptamer HTS – human GRK2 inhibition via aptamer displacement. P25098. inhibition of aptamer binding, % at 10 µM. 0.59% of 330,000 active. bead flow cytometry, FAM-aptamer displacement from GRK2;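 active = inhibition of aptamer binding above 40%, roughly 3 SD of noise, on plates passing a quality check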;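 note: median bead fluorescence of bound FAM aptamer so fluorescent compounds give negative values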
Scp1 inh – Scp-1 (human) phosphatase inhibition; Recombinant Scp1, phosphopeptide, malachite green phosphate absorbance; inhibition, % at 20 µM; Q9GZU7; 0.88% of 340,000 active; AID 493091;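 active = inhibition above about 50% at 20 µM, limit read from the data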;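 note: plate controls were DMSO wells with enzyme for no effect and wells lacking enzyme for full effect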
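Material: truncated SCP-1 phosphatase (76-261aa) / Buffer or medium: 50 mM Tris acetate pH 5.5, 0.005% Tween-20, 10 mM MgCl2 / Compound dosing: one concentration, 20 µM, with 1.0% DMSO / Incubation: 45 min room-temperature reaction, 5 min colour, 30 min stabiliser / Detection: colorimetric free-phosphate detection, absorbance 630 nm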
DNMT1 interf DR – shows spectral interference in the DNMT1 beacon assay; molecular beacon fluorescence, spectral interference counter-screen; IC50, µM; AID 602382; shares compounds with DNMT1 block; 200 tested, under 10 active; call rule not given here
DNMT1 confirm – confirmation of human DNMT1 inhibitors. 8% of 2,300 active. DNMT1 molecular beacon HinP1I cleavage, fluorescence. shares compounds with DNMT1 block. inhibition, % at 10 µM. AID 602385;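 active = average inhibition of at least 30% in the single-concentration confirmation test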
DNMT1 interf – shows spectral interference in the DNMT1 beacon assay; DNMT1 molecular beacon spectral interference counterscreen, fluorescence 485/520; 1% of 2,300 active; activation (fluorescence interference), % at 10 µM; shares compounds with DNMT1 block;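 active = activation of at least 30% at 10 µM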;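 note: DNMT1 catalytic domain with a HinP1I cleavage step and a FAM/dabcyl DNA beacon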
Active calls of the source: *; · = no result shown.

SMILES | SUMO1-SIM PPI | LMPTP block | STEP inh | DNMT1 block | GRK2 aptamer HTS | Scp1 inh | DNMT1 confirm | DNMT1 interf | others
CN1CC(=O)N2[C@H](c3ccc4c(c3)OCO4)c3[nH]c4ccccc4c3C[C@@H]2C1=O | 4 | -2 | -6 | -1 | 3 | -9 | · | ·
COc1ccc(/C=C/C(=O)OCC(=O)N2c3ccccc3CC2C)cc1 (stereo not drawn) | 4 | 0 | 0 | -2 | · | · | · | ·
Cc1cc(NC(=O)c2cc(C3CC3)on2)no1 | 4 | 0 | 0 | 56* | 3 | -1 | 1 | -1
CN(C)CCOc1nc(-c2ccccc2)nc2c1oc1ccccc12 | 0 | -5 | -6 | 65* | 0 | 3 | 57* | 2 | DNMT1 interf DR=>99
Cc1sc(NC(=O)c2cc(-c3ccc(Cl)cc3)nc3ccccc23)c(C(N)=O)c1C | 0 | 14 | 3 | 61* | 0 | 2 | 0 | -7
Cn1c(CCN2CCOCC2)nc2cc(NC(=O)COc3ccc([N+](=O)[O-])cc3)ccc21 | -14 | 1 | 5 | 2 | 0 | -5 | · | ·
CCOC(=O)CSC1=N/C(=C\c2ccc(OC)c(OC)c2)C(=O)N1C | -14 | 0 | -1 | 1 | 1 | -17 | · | ·
Cc1nc(Sc2ccc(Br)cc2)c(C#N)c(C)c1[N+](=O)[O-] | -5 | 2 | 2 | 7 | 5 | -9 | · | ·
CCOc1ccc(Cl)cc1-c1cc(C(=O)NC2CCCCC2)[nH]n1 | 10 | 2 | 0 | 74* | · | · | 1 | 1
Nc1ccc2nc(CCCO)[nH]c2c1 | -2 | 1 | -1 | -12 | 2 | -6 | · | ·
COc1cccc(N=Nc2c(N)[nH]n3c(=O)cc(-c4ccccc4)nc23)c1 | -10 | 8 | 8 | -14 | 0 | -9 | · | ·
Cc1cc2nc3c(=O)n(C4CCCCC4)c(=O)[nH]c3nc2cc1N | -11 | -5 | -106 | 58* | · | -9 | 64* | 34*
Cc1ccc(NC(=O)CSc2n[nH]c(-c3ccco3)n2)c(C)c1 | 7 | 0 | -2 | 0 | 0 | 6 | · | ·
CC1=NN(c2ccccc2)C(=O)C1/C=C1\NC(=S)NC1=O (stereo not drawn) | 33 | 4 | 5 | 90* | 1 | 2 | 38* | -2 | DNMT1 interf DR=>99
Cc1ccc(Cl)cc1NC(=O)C1CCCCC1C(=O)O (stereo not drawn) | -3 | 0 | 0 | 50* | 1 | -3 | 2 | 5
CCCNC(=O)COC(=O)CCC(=O)c1ccc(F)cc1 | -1 | -1 | -1 | -1 | 4 | 11 | · | ·
Cc1ccc(-c2ccc(/C=N\NC(=O)c3cc4c(ccc5ccccc54)o3)o2)cc1[N+](=O)[O-] | -4 | 4 | 4 | 72* | 0 | -7 | 2 | -2
Cc1nn(-c2ccccc2)c(C)c1/C=N/n1c(-c2ccc(Cl)cc2)n[nH]c1=S | -2 | 2 | 4 | 57* | 0 | -3 | 1 | 2
Cc1ccc(/C=C/C(=O)N(Cc2cccs2)C2CCS(=O)(=O)C2)cc1 (stereo not drawn) | -13 | 1 | 0 | -1 | 2 | -15 | · | ·
Cc1sc2nc(SCC(=O)N(C)Cc3ccccc3)n(-c3ccccc3)c(=O)c2c1C | -2 | 5 | 5 | 70* | 1 | -11 | -1 | -5
CCOc1ccc(Cl)cc1/C=N/NC(=O)c1ccccc1 | 3 | 2 | 9 | -3 | 0 | -1 | · | ·
CSc1ccccc1NC(=O)CSc1nnc(COc2ccccc2)o1 | 8 | 0 | -1 | 1 | 0 | -10 | · | ·
COc1cccc(OCC(=O)NNC(=S)Nc2ccc(Cl)cc2Cl)c1 | 3 | -1 | -2 | 0 | 0 | -4 | · | ·
CC(C)n1nnnc1SCC(=O)NC1CCCC1 | 0 | -1 | -1 | -1 | 1 | 1 | · | ·
Cc1nnc(NC(=O)CSc2cn(CCNC(=O)c3ccccc3)c3ccccc23)s1 | -3 | 0 | 0 | -9 | 1 | -17 | · | ·
SMILES | SUMO1-SIM PPI | LMPTP block | STEP inh | DNMT1 block | GRK2 aptamer HTS | Scp1 inh | DNMT1 confirm | DNMT1 interf | others
COCCn1c2nc(=O)n(-c3ccccc3)c(=O)c-2nc2ccccc21 | -28 | -5 | -79 | 99* | · | · | 46* | 72*
COc1ccc(CN(C)C(=O)Cn2ccc(N)nc2=O)cc1OC | -4 | -1 | 1 | 89* | 2 | -4 | 1 | 3
COc1cccc(NC(=O)Cn2c3ccccc3c3nc4n(c(=O)c32)CCCS4)c1 | -9 | 1 | 0 | -3 | 4 | -7 | · | ·
COc1cc2[nH]c(C)c(-c3ccccc3)c(=O)c2cc1Cl | -69 | -1 | · | · | · | · | · | ·
NNC(=O)c1nc[nH]c1C(=O)Nc1ccccc1 | 2 | -3 | 0 | 66* | 4 | -1 | 0 | 16
O=S(=O)(c1ccc(NC(=S)N2CCCCC2CO)cc1)N1CCOCC1 (stereo not drawn) | 0 | -1 | -1 | 60* | · | · | -1 | -4
CCN1C(=O)[C@H]2[C@@H](c3ccc(-c4cccc(Cl)c4)c(OC)c3)N[C@@](Cc3ccccc3)(C(=O)OC)[C@H]2C1=O | -10 | 4 | 1 | 112* | 1 | -6 | 0 | 6
CCOc1ccc(-c2cc(C(=O)NCc3ccccc3)[nH]n2)c(C)c1 | 2 | 3 | 1 | -2 | · | · | · | ·
Cc1cccc(NC(=O)/C(=C\c2ccc([N+](=O)[O-])o2)NC(=O)c2ccc(Cl)cc2)c1 | -13 | 9 | 7 | 85* | 8 | 45 | -1 | 3
CCCOc1ccc(NC(=O)CC2C(=O)N(CC)C(=S)N2CCNC(C)=O)cc1 (stereo not drawn) | -3 | -1 | 2 | 0 | 0 | -3 | · | ·
Cc1ccc(C(=O)Nc2ccc(S(=O)(=O)N3CCN(C)CC3)cc2)cc1 | 0 | 0 | 0 | 67* | 0 | -12 | 5 | 4
CC(C)(C)OC(=O)N1CCC(C(=O)Nc2ccc(C(=O)N3CCCCC3)cc2)CC1 | 10 | 3 | -4 | 4 | · | 4 | · | ·

High-throughput results as filed in PubChem BioAssay.
